Measured values published in ChEMBL document CHEMBL1137011, “Antagonists of the calcium receptor I. Amino alcohol-based parathyroid hormone secretagogues” (J Med Chem, 2009).
Calls of active or inactive are those of the source. No cut-off for these calls is given here.

Key:
[1] = molecular target: Beta-3 adrenergic receptor (Homo sapiens, UniProt P13945); assay: Binding affinity to beta3 adrenoceptor
[2] = tested on: Rattus norvegicus; assay: Increase of new bone formation in ovariectomized postmenopausal osteoporosis Sprague-Dawley rat model at 100 umol/kg, po for 5 weeks; type: functional, organism-based
[3] = tested on: Rattus norvegicus; assay: Effect on net increase in bone mass in ovariectomized postmenopausal osteoporosis Sprague-Dawley rat model at 100 umol/kg, po for 5 weeks; type: functional, organism-based
[4] = tested on: Rattus norvegicus; assay: Increase in plasma parathyroid hormone level in normal conscious rat at 10 umol/kg, iv by immunoradiometric assay; type: functional, organism-based
Procedure, shortened: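 Normal conscious rats were given a single iv injection of 10 µmol/kg. Plasma PTH was measured over time by rat PTH(1-34) immunoradiometric assay, n = 6/group, mean ± SE.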

[5] = Half life in rat; type: ADME, organism-based; conditions: in vivo
[6] = molecular target: Cytochrome P450 2D6 (Homo sapiens, UniProt P10635); assay: Binding affinity to CYP2D6; type: ADME
Cytochrome P450 2D6, sequence (P10635 whole entry): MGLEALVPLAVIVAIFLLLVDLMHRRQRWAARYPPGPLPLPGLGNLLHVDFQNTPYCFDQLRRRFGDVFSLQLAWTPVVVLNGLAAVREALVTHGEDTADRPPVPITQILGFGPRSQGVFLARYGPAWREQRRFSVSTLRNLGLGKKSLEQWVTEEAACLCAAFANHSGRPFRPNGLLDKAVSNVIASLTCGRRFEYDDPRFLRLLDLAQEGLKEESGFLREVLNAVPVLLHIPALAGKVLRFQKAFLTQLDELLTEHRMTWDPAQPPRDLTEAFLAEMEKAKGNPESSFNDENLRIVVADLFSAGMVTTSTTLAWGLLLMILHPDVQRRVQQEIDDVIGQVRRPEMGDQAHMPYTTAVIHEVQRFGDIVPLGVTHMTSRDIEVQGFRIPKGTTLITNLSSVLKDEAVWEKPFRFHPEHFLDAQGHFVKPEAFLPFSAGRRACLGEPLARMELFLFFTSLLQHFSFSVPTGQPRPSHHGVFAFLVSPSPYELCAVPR

[7] = tested on: Rattus norvegicus; assay: Increase of bone mass in ovariectomized postmenopausal osteoporosis Sprague-Dawley rat model at 5 ug/kg, po for 5 weeks; type: functional, organism-based
[8] = Volume of distribution in rat; type: ADME, organism-based; conditions: in vivo
[9] = molecular target: Sodium-dependent serotonin transporter (Homo sapiens, UniProt P31645); assay: Binding affinity to serotonin transporter
Sodium-dependent serotonin transporter, sequence (P31645 whole entry): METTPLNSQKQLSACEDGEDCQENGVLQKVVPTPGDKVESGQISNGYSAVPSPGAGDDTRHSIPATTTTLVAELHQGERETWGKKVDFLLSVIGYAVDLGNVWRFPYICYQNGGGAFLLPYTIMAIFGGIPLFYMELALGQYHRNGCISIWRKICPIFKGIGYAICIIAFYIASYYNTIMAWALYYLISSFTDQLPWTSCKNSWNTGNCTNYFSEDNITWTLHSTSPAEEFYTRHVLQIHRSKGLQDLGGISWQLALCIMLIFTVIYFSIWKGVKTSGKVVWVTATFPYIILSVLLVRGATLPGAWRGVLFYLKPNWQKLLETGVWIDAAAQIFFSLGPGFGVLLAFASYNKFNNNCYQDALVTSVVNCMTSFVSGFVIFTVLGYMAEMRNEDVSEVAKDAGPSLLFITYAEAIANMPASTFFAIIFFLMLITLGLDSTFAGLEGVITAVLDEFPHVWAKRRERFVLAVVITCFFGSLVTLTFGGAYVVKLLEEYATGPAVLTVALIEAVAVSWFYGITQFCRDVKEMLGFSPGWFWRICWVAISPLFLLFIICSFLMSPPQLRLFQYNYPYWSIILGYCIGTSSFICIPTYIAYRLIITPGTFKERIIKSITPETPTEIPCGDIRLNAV

[10] = molecular target: Sodium-dependent noradrenaline transporter (Homo sapiens, UniProt P23975); assay: Binding affinity to norepinephrine transporter
Sodium-dependent noradrenaline transporter, sequence (P23975 whole entry): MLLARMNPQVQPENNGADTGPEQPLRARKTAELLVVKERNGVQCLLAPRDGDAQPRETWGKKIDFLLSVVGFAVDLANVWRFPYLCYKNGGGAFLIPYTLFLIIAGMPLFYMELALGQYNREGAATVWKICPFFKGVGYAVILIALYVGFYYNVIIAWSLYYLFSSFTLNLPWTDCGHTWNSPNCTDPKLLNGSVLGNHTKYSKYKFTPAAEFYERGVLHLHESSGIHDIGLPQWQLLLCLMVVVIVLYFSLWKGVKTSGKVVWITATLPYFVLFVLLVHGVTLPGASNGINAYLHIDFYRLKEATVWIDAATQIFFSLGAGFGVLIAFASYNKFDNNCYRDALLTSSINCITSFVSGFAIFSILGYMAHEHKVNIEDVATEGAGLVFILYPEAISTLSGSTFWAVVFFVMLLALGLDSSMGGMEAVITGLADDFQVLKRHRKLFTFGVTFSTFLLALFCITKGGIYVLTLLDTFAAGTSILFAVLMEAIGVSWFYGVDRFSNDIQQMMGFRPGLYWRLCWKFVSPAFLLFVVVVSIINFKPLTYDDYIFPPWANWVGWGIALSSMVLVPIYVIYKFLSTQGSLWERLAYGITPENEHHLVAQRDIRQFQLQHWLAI

[11] = molecular target: Sodium-dependent dopamine transporter (Homo sapiens, UniProt Q01959); assay: Binding affinity to dopamine transporter
Sodium-dependent dopamine transporter, sequence (Q01959 whole entry): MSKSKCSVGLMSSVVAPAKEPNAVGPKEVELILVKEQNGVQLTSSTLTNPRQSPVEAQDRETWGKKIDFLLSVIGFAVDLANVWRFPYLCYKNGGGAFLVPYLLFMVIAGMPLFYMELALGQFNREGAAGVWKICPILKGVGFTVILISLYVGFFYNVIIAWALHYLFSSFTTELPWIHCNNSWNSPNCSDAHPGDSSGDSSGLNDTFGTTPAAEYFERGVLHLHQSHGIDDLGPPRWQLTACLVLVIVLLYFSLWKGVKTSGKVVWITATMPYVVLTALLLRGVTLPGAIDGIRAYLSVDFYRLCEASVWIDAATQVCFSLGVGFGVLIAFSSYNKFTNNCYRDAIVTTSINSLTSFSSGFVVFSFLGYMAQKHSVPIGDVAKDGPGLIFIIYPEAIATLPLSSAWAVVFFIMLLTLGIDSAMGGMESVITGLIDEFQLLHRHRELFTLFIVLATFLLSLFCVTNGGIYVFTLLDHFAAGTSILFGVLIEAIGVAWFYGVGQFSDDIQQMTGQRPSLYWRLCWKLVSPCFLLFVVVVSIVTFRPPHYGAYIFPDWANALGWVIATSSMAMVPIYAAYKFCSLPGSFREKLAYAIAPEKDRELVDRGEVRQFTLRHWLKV

[12] = molecular target: Beta-2 adrenergic receptor (Homo sapiens, UniProt P07550); assay: Binding affinity to beta2 adrenoceptor
Beta-2 adrenergic receptor, sequence (P07550 whole entry): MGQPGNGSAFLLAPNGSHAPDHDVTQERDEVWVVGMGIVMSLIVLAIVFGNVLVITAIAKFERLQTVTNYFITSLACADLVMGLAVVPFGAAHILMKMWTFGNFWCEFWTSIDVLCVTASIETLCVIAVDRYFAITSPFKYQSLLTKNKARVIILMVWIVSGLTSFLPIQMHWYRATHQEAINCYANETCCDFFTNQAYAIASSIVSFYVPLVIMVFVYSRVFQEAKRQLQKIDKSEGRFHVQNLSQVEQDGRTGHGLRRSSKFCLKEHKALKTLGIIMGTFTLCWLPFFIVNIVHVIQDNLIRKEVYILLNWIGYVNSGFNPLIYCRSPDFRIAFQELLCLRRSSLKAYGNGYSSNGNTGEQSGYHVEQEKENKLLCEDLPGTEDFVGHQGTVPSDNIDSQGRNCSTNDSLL

[13] = Oral bioavailability in rat; type: ADME, organism-based; conditions: in vivo
[14] = molecular target: Beta-1 adrenergic receptor (Homo sapiens, UniProt P08588); assay: Binding affinity to beta-1 adrenoceptor
Beta-1 adrenergic receptor, sequence (P08588 whole entry): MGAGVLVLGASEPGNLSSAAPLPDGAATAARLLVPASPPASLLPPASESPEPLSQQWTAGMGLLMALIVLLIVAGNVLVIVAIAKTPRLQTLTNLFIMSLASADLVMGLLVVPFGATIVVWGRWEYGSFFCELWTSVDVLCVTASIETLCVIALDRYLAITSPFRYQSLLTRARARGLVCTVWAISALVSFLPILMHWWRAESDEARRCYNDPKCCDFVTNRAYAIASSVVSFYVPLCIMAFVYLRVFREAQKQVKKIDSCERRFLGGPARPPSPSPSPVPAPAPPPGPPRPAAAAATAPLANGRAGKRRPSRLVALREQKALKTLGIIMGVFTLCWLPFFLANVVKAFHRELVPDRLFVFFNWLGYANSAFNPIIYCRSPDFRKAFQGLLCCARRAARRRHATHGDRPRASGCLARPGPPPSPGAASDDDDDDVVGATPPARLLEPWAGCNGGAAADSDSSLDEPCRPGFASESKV

[15] = tested on: Rattus norvegicus; assay: Increase of bone mass in 17-beta-estradiol-treated ovariectomized postmenopausal osteoporosis Sprague-Dawley rat model at 100 umol/kg, po for 5 weeks; type: functional, organism-based
[16] = Increase in parathyroid hormone release in bovine parathyroid cells; type: functional, cell-based; conditions: Bos taurus
[17] = organism: Rattus norvegicus; assay: Clearance in rat; type: ADME, organism-based; conditions: in vivo
[18] = Antagonist activity at human calcium receptor 1 expressed in HEK293 4.0-7 cells assessed as inhibition of extracellular calcium-induced increase in intracellular calcium level by FLIPR assay; type: functional, cell-based
Procedure, shortened: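 HEK293 cells stably expressing human CaR, seeded 15K cells/well and grown 48 h at 37 °C. Loaded 45 min at 37 °C with Fluo4 (2 µM final) and probenecid (2.5 mM final) in HBSS with 0.75 mM Ca. Compound (top 25 µM final) was added 5 min at room temperature, then EC80 CaCl challenge, with FLIPR fluorescence read for 65 s.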

[19] = tested on: Rattus norvegicus; assay: Increase of resorption of old bone in ovariectomized postmenopausal osteoporosis Sprague-Dawley rat model at 100 umol/kg, po for 5 weeks; type: functional, organism-based
[20] = molecular target: T1, Extracellular calcium-sensing receptor (Homo sapiens, UniProt P41180); assay: Binding affinity to human parathyroid calcium receptor 1 expressed in HEK293 4.0-7 cells by radioligand binding assay; type: cell-based
T1 sequence (P41180 whole entry): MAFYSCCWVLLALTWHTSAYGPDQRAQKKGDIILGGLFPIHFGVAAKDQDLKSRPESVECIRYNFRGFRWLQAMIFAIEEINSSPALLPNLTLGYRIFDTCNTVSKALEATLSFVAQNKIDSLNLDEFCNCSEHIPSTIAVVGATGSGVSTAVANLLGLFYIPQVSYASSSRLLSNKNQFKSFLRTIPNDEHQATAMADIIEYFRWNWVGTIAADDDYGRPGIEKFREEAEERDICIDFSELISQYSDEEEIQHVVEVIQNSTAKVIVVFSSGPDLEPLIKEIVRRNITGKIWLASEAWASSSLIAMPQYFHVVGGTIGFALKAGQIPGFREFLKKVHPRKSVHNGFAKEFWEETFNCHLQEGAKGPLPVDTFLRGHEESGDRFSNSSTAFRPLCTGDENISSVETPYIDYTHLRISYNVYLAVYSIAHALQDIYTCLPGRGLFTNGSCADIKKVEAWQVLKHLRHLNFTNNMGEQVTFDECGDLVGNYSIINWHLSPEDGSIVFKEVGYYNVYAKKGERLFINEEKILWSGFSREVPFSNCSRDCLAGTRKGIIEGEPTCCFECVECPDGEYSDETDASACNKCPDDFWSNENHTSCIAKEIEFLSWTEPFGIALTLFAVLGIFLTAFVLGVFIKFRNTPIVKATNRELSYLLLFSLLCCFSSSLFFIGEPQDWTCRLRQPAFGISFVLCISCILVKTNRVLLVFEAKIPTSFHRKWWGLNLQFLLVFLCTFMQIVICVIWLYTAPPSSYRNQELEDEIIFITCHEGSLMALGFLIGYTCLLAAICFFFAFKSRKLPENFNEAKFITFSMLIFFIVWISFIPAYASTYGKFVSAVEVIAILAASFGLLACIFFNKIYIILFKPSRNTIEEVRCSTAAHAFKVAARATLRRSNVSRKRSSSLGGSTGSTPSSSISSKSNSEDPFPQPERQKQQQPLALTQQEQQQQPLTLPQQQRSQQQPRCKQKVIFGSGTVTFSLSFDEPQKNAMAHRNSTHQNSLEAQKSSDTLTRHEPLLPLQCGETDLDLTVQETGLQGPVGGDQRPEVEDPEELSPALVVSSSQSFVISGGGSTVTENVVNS
Procedure, shortened: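 Membranes from HEK293 4.0-7 cells stably expressing human CaR (4-10 µg) in 50 mM Tris-HCl pH 7.4, 1 mM EDTA, 3 mM MgCl2, 0.1% gelatin, 10% EtOH. Incubated with 2 nM 3H antagonist or 3H calcimimetic ligand for 30 min at 4 °C, then filtered onto PEI-treated GF/C and counted by scintillation. Nonspecific binding taken with 100-fold excess of unlabeled homologous ligand.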

[21] = molecular target: Voltage-gated inwardly rectifying potassium channel KCNH2 (Homo sapiens, UniProt Q12809); assay: Binding affinity to human ERG
Voltage-gated inwardly rectifying potassium channel KCNH2, sequence (Q12809 whole entry): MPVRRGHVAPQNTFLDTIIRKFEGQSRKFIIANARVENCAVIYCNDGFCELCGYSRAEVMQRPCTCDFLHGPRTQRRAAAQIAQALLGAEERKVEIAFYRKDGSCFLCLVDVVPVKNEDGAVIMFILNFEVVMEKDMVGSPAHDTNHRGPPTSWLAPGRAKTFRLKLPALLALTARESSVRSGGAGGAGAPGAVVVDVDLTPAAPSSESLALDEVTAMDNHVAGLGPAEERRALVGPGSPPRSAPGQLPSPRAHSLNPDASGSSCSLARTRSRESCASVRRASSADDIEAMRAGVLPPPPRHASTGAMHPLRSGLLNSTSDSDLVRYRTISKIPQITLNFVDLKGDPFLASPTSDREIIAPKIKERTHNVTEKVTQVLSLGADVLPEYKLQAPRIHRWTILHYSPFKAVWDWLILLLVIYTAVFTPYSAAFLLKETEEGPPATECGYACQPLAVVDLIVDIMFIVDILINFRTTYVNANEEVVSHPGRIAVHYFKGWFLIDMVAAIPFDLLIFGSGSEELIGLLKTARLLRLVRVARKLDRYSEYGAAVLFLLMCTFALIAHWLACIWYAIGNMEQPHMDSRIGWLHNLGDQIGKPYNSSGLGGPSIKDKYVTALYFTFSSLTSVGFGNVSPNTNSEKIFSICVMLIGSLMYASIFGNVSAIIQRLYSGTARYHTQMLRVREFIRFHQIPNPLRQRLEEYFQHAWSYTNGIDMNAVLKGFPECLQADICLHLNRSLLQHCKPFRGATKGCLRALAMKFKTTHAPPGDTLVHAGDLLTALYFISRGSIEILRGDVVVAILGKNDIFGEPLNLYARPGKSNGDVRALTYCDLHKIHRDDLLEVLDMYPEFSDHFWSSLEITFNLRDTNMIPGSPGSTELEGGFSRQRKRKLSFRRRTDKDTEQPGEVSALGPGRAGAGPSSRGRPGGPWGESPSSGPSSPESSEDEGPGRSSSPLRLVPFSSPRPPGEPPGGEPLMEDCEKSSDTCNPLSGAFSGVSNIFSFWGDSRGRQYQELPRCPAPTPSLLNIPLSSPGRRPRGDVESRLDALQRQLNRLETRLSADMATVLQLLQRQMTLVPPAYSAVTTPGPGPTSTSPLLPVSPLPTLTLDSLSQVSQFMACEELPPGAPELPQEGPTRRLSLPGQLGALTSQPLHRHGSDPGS

[22] = Clearance in men; type: ADME, organism-based; conditions: male, human, in vivo
[23] = Volume of distribution in human; type: ADME, organism-based; conditions: in vivo
[24] = Tmax in human; type: ADME, organism-based; conditions: in vivo
[25] = Clearance in women; type: ADME, organism-based; conditions: female, human, in vivo

Beta-3 adrenergic receptor, sequence (P13945 whole entry): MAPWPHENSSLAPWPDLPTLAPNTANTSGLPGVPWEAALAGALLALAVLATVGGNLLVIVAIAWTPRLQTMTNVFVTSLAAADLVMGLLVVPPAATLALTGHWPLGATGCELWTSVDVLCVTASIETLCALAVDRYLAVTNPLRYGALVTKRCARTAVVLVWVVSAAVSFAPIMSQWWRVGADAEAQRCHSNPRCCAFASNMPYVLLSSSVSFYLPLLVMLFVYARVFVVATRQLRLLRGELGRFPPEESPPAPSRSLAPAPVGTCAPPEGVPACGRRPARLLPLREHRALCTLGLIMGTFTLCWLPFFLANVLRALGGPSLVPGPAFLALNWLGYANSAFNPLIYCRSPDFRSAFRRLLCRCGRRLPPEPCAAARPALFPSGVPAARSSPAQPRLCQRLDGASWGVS

## CC(C)(Cc1ccc2ccccc2c1)NC[C@@H](O)COc1cccc(Cl)c1C#N.Cl
[1]
  EC50: Not Active
[2]
  Activity: Active
[3]
  Activity: Active
[4]
  Activity: Active
[5]
  half-life: 2 h
[6]
  IC50: 45 nM
[7]
  Activity: Active
[8]
  Vd: 11 L/kg
[9]
  IC50: 2 nM
[10]
  IC50: 200 nM
[11]
  IC50: 200 nM
[12]
  IC50: 4300 nM
[13]
  bioavailability: 11%
[14]
  EC50: Not Active
[15]
  Activity: Active
[16]
  EC50: 41 nM
[17]
  clearance: 74 mL/min/kg
[18]
  IC50: 43 nM
[19]
  Activity: Active
[20]
  IC50: 3 nM
[21]
  IC50: 3000 nM

## COc1ccc(CC(C)(C)NC[C@H](O)COc2cccc3[nH]c(=O)[nH]c23)cc1
[1]; read-out: EC50
  EC50: 7 nM
[6]
  IC50: 1260 nM
[9]
  IC50: 61 nM
[10]
  IC50: 600 nM
[11]
  IC50: 1200 nM
[12]
  IC50: 1.3 nM
[14]; read-out: EC50
  EC50: 3 nM
[18]
  IC50: 11000 nM
[20]
  IC50: 31800 nM
[21]
  IC50: 11800 nM

## COc1ccc(CC(C)(C)NC[C@@H](O)COc2cccc(Cl)c2Cl)cc1
[1]
  EC50: Not Active
[12]
  IC50: 300 nM
[18]
  IC50: 38 nM
[20]
  IC50: 68 nM

## COc1ccc(CC(C)(C)NC[C@H](O)COc2cccc(Cl)c2Cl)cc1
[1]; read-out: EC50
  EC50: 200 nM
[12]
  IC50: 1 nM
[18]
  IC50: 340 nM
[20]
  IC50: 300 nM

## COc1ccc(CC(C)(C)NCCCOc2cccc(Cl)c2Cl)cc1
[18]
  IC50: 2500 nM
[20]
  IC50: 930 nM

## CC(C)(Cc1ccccc1)NCC(O)COc1ccccc1 (racemic)
[18]
  IC50: 2300 nM

## COc1ccc(CC(C)(C)NCC(O)COc2ccccc2OC)cc1 (racemic)
[18]
  IC50: 15600 nM
[20]
  IC50: 3500 nM

## CCCOCC(O)CNC(C)(C)Cc1ccc(OC)cc1 (racemic)
[18]
  IC50: 16000 nM
[20]
  IC50: 7000 nM

## COc1ccc(CC(C)(C)NCC(O)COC(C)C)cc1 (racemic)
[18]
  IC50: 6400 nM
[20]
  IC50: 10000 nM

## CCCCOCC(O)CNC(C)(C)Cc1ccc(OC)cc1 (racemic)
[18]
  IC50: 2200 nM
[20]
  IC50: 3200 nM

## COc1ccc(CCNCC(O)COc2ccccc2)cc1 (racemic)
[18]
  IC50: > 100000 nM
[20]
  IC50: > 10000 nM

## COc1ccc(CC(C)NCC(O)COc2ccccc2)cc1 (racemic)
[18]
  IC50: > 100000 nM
[20]
  IC50: > 10000 nM

## COc1ccc(C(C)(C)NCC(O)COc2ccccc2)cc1 (racemic)
[18]
  IC50: > 100000 nM
[20]
  IC50: > 10000 nM

## COc1ccc(CCC(C)(C)NCC(O)COc2ccccc2)cc1 (racemic)
[18]
  IC50: 13000 nM
[20]
  IC50: 2780 nM

## COc1ccc(CC(C)(C)NCC(O)COc2ccc3ccccc3c2)cc1 (racemic)
[18]
  IC50: 1400 nM
[20]
  IC50: 1300 nM

## COc1ccc(CC(C)(C)NCC(O)COc2ccccc2)cc1 (racemic)
[18]
  IC50: 2300 nM
[20]
  IC50: 2300 nM

## COc1ccc(CC(C)(C)N(C)CC(O)COc2cccc(Cl)c2Cl)cc1 (racemic)
[18]
  IC50: > 3000 nM
[20]
  IC50: 2300 nM

## COc1ccc(CC(C)(C)NCC(COc2cccc(Cl)c2Cl)OC)cc1 (racemic)
[18]
  IC50: > 3000 nM
[20]
  IC50: 950 nM

## COc1ccc(CC(C)(C)NCC(O)COc2ccccc2Cl)cc1 (racemic)
[18]
  IC50: 490 nM
[20]
  IC50: 1000 nM

## COc1ccc(CC(C)(C)NCC(O)COc2cccc(Cl)c2Cl)cc1 (racemic)
[1]; read-out: EC50
  EC50: 200 nM
[12]
  IC50: 21 nM
[18]
  IC50: 45 nM
[20]
  IC50: 200 nM

## COc1ccc(CC(C)(C)NCC(O)COc2ccccc2C#N)cc1 (racemic)
[1]; read-out: EC50
  EC50: 20 nM
[6]
  IC50: 36 nM
[9]
  IC50: 21 nM
[10]
  IC50: 300 nM
[11]
  IC50: 300 nM
[12]
  IC50: 21 nM
[14]
  EC50: Not Active
[18]
  IC50: 45 nM
[20]
  IC50: 140 nM

## COc1ccc(C(C)(C)CNCC(O)COc2ccccc2)cc1 (racemic)
[18]
  IC50: > 100000 nM
[20]
  IC50: > 10000 nM

## COc1ccc(CC(C)(C)NCC(O)COc2cccc(Cl)c2)cc1 (racemic)
[18]
  IC50: 470 nM
[20]
  IC50: 1000 nM

## COc1ccc(CC(C)(C)NCC(O)COc2cccc(Cl)c2C#N)cc1 (racemic)
[1]
  EC50: Not Active
[6]
  IC50: 76 nM
[9]
  IC50: 34 nM
[10]
  IC50: 1000 nM
[11]
  IC50: 1100 nM
[12]
  IC50: 23 nM
[14]
  EC50: Not Active
[18]
  IC50: 38 nM
[20]
  IC50: 70 nM
[21]
  IC50: 3600 nM

## CC[C@H](C)[C@H](NC(=O)[C@H](CCC(=O)O)NC(=O)[C@H](CO)NC(=O)[C@@H](NC(=O)[C@@H](N)CO)C(C)C)C(=O)N[C@@H](CCC(N)=O)C(=O)N[C@@H](CC(C)C)C(=O)N[C@@H](CCSC)C(=O)N[C@@H](Cc1cnc[nH]1)C(=O)N[C@@H](CC(N)=O)C(=O)N[C@@H](CC(C)C)C(=O)NCC(=O)N[C@@H](CCCCN)C(=O)N[C@@H](Cc1cnc[nH]1)C(=O)N[C@@H](CC(C)C)C(=O)N[C@@H](CC(N)=O)C(=O)N[C@@H](CO)C(=O)N[C@@H](CCSC)C(=O)N[C@@H](CCC(=O)O)C(=O)N[C@@H](CCCN=C(N)N)C(=O)N[C@H](C(=O)N[C@@H](CCC(=O)O)C(=O)N[C@@H](Cc1c[nH]c2ccccc12)C(=O)N[C@@H](CC(C)C)C(=O)N[C@@H](CCCN=C(N)N)C(=O)N[C@@H](CCCCN)C(=O)N[C@@H](CCCCN)C(=O)N[C@@H](CC(C)C)C(=O)N[C@@H](CCC(N)=O)C(=O)N[C@@H](CC(=O)O)C(=O)N[C@H](C(=O)N[C@@H](Cc1cnc[nH]1)C(=O)N[C@@H](CC(N)=O)C(=O)N[C@@H](Cc1ccccc1)C(=O)O)C(C)C)C(C)C [TERIPARATIDE]
[22]
  clearance: 1570 mL/min
[23]
  Vd: 0.12 L/kg
[24]
  Tmax: ≤ 0.5 h
[25]
  clearance: 1030 mL/min
